Measured values published in ChEMBL document CHEMBL3856289, “Discovery of ONO-7300243 from a Novel Class of Lysophosphatidic Acid Receptor 1 Antagonists: From Hit to Lead” (ACS Med Chem Lett, 2016).
In brackets after ≈: the same amount, converted by molar mass. Activity calls are given as the source filed them. The rule behind the calls is not given here.

Columns and labels:
[1] = biological target: T1, Lysophosphatidic acid receptor 1 (Homo sapiens, UniProt Q92633); assay: Antagonist activity at human LPA1 receptor expressed in CHO cells assessed as reduction in LPA-induced intracellular Ca2+ concentration pretreated with compound followed by LPA addition by fluorescence assay; type: functional, cell-based
Outline: (§1)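 IC50s came from nonlinear regression of 5-point concentration–response curves, reported with 95% confidence intervals.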

Rattus norvegicus [2] = assay: Reduction in intraurethral pressure in conscious rat at 1 mg/kg, po measured after 60 mins; type: functional, organism-based; settings: 30 mg/kg, in the assay text read “30 mg/kg” for “1 mg/kg”
Outline: (§2)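 Conscious rats were dosed orally at 0 min with no LPA stimulation. Intraurethral pressure and mean blood pressure were recorded continuously for 60 min and averaged over 10-min intervals. Comparison was against vehicle.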

Rattus norvegicus [3] = assay: Toxicity in conscious rat assessed as reduction in mean blood pressure at 1 mg/kg, po measured after 60 mins; type: organism-based; settings: in vivo, 1 h; outline: as §2
[4] = biological target: Lysophosphatidic acid receptor 2 (Homo sapiens, UniProt Q9HBW0); assay: Inhibition of LPA2 (unknown origin); outline: as §1
[5] = biological target: T2, Lysophosphatidic acid receptor 3 (Homo sapiens, UniProt Q9UBY5); assay: Inhibition of LPA3 (unknown origin); outline: as §1
T2 sequence (Q9UBY5 whole entry): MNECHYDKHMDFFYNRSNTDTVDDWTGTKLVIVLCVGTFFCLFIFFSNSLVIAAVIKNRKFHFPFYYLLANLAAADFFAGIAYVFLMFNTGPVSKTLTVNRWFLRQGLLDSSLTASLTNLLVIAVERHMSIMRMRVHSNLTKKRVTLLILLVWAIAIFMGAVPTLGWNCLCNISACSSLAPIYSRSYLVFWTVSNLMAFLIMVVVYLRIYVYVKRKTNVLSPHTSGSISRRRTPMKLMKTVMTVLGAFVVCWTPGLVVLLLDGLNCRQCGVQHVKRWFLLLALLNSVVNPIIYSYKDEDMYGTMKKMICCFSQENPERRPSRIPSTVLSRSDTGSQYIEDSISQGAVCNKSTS

Rattus norvegicus [6] = assay: Inhibition of LPA-induced increase of intraurethral pressure in anesthetized rat at 10 mg/kg, id administered at 0 mins followed by LPA challenge at 0, 5, 15, 30 and 60 mins; type: functional; settings: Urethra
Outline: (§3)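 Anesthetized rats received compound in 0.5% methylcellulose intraduodenally at 0 min. LPA (300 μg/kg) was given i.v. before dosing and at 5, 15, 30 and 60 min. The read-out is the maximal inhibition rate of the LPA-evoked intraurethral pressure rise.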

[7] = Solubility of the compound in buffer at pH 6.8; type: physicochemical
[8] = Half life in human liver microsomes at 0.5 mg/ml; type: ADME
Outline: (§4)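 Liver microsomes were used at 0.5 mg/mL with NADPH. Half-life is reported in min.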

[9] = Half life in rat liver microsomes at 0.5 mg/ml; type: ADME; outline: as §4
Rattus norvegicus [10] = assay: Inhibition of LPA-induced increase of intraurethral pressure in anesthetized rat at 3 mg/kg, id administered at 0 mins followed by LPA challenge at 0, 5, 15, 30 and 60 mins; type: functional; settings: Urethra; outline: as §3
[11] = Apparent permeability in human Caco2 cells; type: ADME, cell-based; settings: Caco-2
Rattus norvegicus [12] = assay: Inhibition of LPA-induced increase of intraurethral pressure in po dosed rat administered 60 mins prior to LPA addition; type: functional; settings: Urethra
Outline: (§5)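 Conscious rats were dosed orally. After 60 min, LPA (300 μg/kg) was injected i.v. and intraurethral pressure was recorded under short-term anesthesia. ID50 was taken from the dose–response.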

Rattus norvegicus [13] = assay: Inhibition of LPA-induced increase of intraurethral pressure in rat at 10 mg/kg, po administered 60 mins prior to LPA addition; type: functional, organism-based; settings: Urethra; outline: as §5
Rattus norvegicus [14] = assay: Inhibition of LPA-induced increase of intraurethral pressure in rat at 30 mg/kg, po administered 60 mins prior to LPA addition; type: functional, organism-based; settings: Urethra; outline: as §5
Rattus norvegicus [15] = assay: In vivo antagonist activity at LPA1 receptor in conscious rat assessed as decrease in intraurethral pressure at 30 mg/kg, po; type: functional, organism-based; outline: as §2
Rattus norvegicus [16] = assay: Toxicity in conscious rat assessed as reduction in mean blood pressure at 30 mg/kg, po; type: organism-based; settings: in vivo; outline: as §2
[17] = Total clearance in rat at 3 mg/kg, iv; type: ADME, organism-based; settings: in vivo
[18] = Half life in rat at 3 mg/kg, iv; type: ADME, organism-based; settings: in vivo
[19] = biological target: T1, Lysophosphatidic acid receptor 1; assay: Antagonist activity at human LPA1 receptor expressed in CHO cells assessed as reduction in LPA-induced intracellular Ca2+ concentration at 1 uM pretreated with compound followed by LPA addition by fluorescence assay; type: functional, cell-based

Lysophosphatidic acid receptor 2, sequence (Q9HBW0 whole entry): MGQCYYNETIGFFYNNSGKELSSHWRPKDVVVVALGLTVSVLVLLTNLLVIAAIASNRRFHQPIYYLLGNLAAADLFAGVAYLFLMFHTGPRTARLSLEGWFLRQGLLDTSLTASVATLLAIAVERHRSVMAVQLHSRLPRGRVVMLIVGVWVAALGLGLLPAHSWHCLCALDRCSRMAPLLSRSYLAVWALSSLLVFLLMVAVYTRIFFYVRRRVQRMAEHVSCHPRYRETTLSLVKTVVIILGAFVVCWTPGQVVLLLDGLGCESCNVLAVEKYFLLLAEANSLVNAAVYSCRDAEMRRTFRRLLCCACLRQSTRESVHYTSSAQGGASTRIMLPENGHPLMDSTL
T1 sequence (Q92633 whole entry): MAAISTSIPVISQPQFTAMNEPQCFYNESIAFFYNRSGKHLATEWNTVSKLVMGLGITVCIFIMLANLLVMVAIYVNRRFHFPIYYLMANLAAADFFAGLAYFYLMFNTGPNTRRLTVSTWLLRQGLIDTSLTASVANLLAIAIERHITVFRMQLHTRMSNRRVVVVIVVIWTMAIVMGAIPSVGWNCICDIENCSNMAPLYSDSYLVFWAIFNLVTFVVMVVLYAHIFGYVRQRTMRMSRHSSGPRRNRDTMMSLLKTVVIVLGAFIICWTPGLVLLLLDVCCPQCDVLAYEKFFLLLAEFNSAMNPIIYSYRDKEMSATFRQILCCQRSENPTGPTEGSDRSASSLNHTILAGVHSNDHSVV

COc1cc(C(=O)N(CCCc2ccccc2)Cc2ccc(Oc3c(C)cccc3C(=O)O)cc2)cc(OC)c1C
IC50 [1]: 140 nM

COc1cc(C(=O)N(CCCc2ccccc2)Cc2ccc(Oc3cc(Cl)ccc3C(=O)O)cc2)cc(OC)c1C
IC50 [1]: 5.9 nM

COc1ccc(C(=O)N(CCCc2ccccc2)Cc2ccc(-c3ccccc3C(=O)O)cc2)cc1
IC50 [1]: 4400 nM

CCOc1ccccc1OCCN[C@H](C)Cc1ccc(OC)c(S(N)(=O)=O)c1 [TAMSULOSIN]
Activity (Rattus norvegicus [2]): Active | Activity (Rattus norvegicus [3]): Toxic

COc1cc(C(=O)N(CCCCc2ccccc2)Cc2ccc(OCC(=O)O)cc2)cc(OC)c1C
IC50 [1]: 6600 nM

COc1cc(OC)cc(C(=O)N(CCCc2ccccc2)Cc2ccc(Oc3ccccc3C(=O)O)cc2)c1
IC50 [1]: 89 nM

COc1cccc(C(=O)N(CCCc2ccccc2)Cc2ccc(-c3ccccc3C(=O)O)cc2)c1
IC50 [1]: 1300 nM

O=C(O)c1ccccc1-c1ccc(CN(CCCc2ccccc2)C(=O)c2ccccc2)cc1
IC50 [1]: 12100 nM

COc1cc(C(=O)N(CCCc2ccccc2)Cc2ccc(Oc3cc(C)ccc3C(=O)O)cc2)cc(OC)c1C
IC50 [1]: 15 nM

Cc1cccc(C(=O)N(CCCc2ccccc2)Cc2ccc(-c3ccccc3C(=O)O)cc2)c1
IC50 [1]: 1700 nM

COc1cc(C(=O)N(CCCc2ccccc2)Cc2ccc(Oc3ccc(Cl)cc3C(=O)O)cc2)cc(OC)c1C
IC50 [1]: 3.5 nM | IC50 [4]: 790 nM | IC50 [5]: > 10000 nM | inhibition in vivo at 10 mg/kg (Rattus norvegicus [6]): 53% | solubility [7]: 69 µM (≈ 39.6 µg/mL) | half-life [8]: < 15 min | half-life [9]: < 15 min

COc1cc(C(=O)N(CCCc2ccccc2F)Cc2ccc(CC(=O)O)cc2)cc(OC)c1C
IC50 [1]: 220 nM

COc1cc(C(=O)N(CCCc2ccc(F)cc2)Cc2ccc(CC(=O)O)cc2)cc(OC)c1C
IC50 [1]: > 1000 nM

COc1cc(C(=O)N(C/C=C/c2ccccc2)Cc2ccc(CC(=O)O)cc2)cc(OC)c1C
IC50 [1]: > 1000 nM

COc1ccccc1C(=O)N(CCCc1ccccc1)Cc1ccc(-c2ccccc2C(=O)O)cc1
IC50 [1]: 3300 nM

COc1cc(C(=O)N(CCCc2ccccc2)Cc2ccc(Oc3ccccc3C(=O)O)cc2)cc(OC)c1OC
IC50 [1]: 130 nM

COc1cc(C(=O)N(CCCc2ccccc2)Cc2ccc(CC(=O)O)cc2)cc(OC)c1C
IC50 [1]: 160 nM | IC50 [4]: 8600 nM | IC50 [5]: > 10000 nM | inhibition in vivo at 3 mg/kg (Rattus norvegicus [10]): 62% | inhibition in vivo at 10 mg/kg (Rattus norvegicus [6]): 88% | solubility [7]: 73 µM (≈ 33.7 µg/mL) | Papp [11]: 15.9 ×10⁻⁶ cm/s | half-life [8]: 28 min | half-life [9]: 29 min | inhibition (Rattus norvegicus [12]): Dose-dependent effect | ED50 (Rattus norvegicus [12]; read-out: ID50 (the source's name)): 11.6 mg/kg | inhibition (Rattus norvegicus [13]): Active | inhibition (Rattus norvegicus [14]): Active | inhibition (Rattus norvegicus [15]): Active | Activity (Rattus norvegicus [16]): Non-Toxic | Activity (Rattus norvegicus [2]): Active | clearance [17]: 15.9 mL/min/kg | half-life [18]: 18 min

COc1cc(C(=O)N(CCCc2ccccc2)Cc2ccc(C(=O)O)cc2)cc(OC)c1C
IC50 [1]: > 1000 nM

COc1cc(C(=O)N(CCc2ccccc2)Cc2ccc(OCC(=O)O)cc2)cc(OC)c1C
IC50 [1]: > 10000 nM

COc1cc(OC)cc(C(=O)N(CCCc2ccccc2)Cc2ccc(Oc3cccc(C(=O)O)c3)cc2)c1
IC50 [1]: 140 nM

COc1cc(C(=O)N(CCCc2ccccc2)Cc2ccc(Oc3ccccc3C(=O)O)cc2)cc(OC)c1C
IC50 [1]: 71 nM

COc1cc(C(=O)N(CCCc2ccccc2)Cc2ccc(Oc3ccc(C)cc3C(=O)O)cc2)cc(OC)c1C
IC50 [1]: 42 nM

O=C(O)c1ccccc1-c1ccc(CN(CCCc2ccccc2)C(=O)c2cccc(F)c2)cc1
IC50 [1]: 5500 nM

COc1cc(C(=O)N(CCCc2ccccc2)Cc2ccc(Oc3cccc(C)c3C(=O)O)cc2)cc(OC)c1C
IC50 [1]: 100 nM

Cc1cc(C)cc(C(=O)N(CCCc2ccccc2)Cc2ccc(-c3ccccc3C(=O)O)cc2)c1
IC50 [1]: 260 nM

COc1cc(C(=O)N(CCCc2ccccc2)Cc2ccc(-c3ccccc3C(=O)O)cc2)cc(OC)c1OC
IC50 [1]: 390 nM

COc1cc(OC)cc(C(=O)N(CCCc2ccccc2)Cc2ccc(-c3ccccc3CC(=O)O)cc2)c1
IC50 [1]: 210 nM

COc1cc(OC)cc(C(=O)N(CCCc2ccccc2)Cc2ccc(-c3ccccc3CCC(=O)O)cc2)c1
IC50 [1]: 230 nM

COc1cc(C(=O)N(CCCOc2cccc(C(=O)O)c2)CCCc2ccccc2)cc(OC)c1C
IC50 [1]: 680 nM

COc1cc(C(=O)N(CCCc2ccccc2)Cc2ccc(OCC(=O)O)cc2)cc(OC)c1C
IC50 [1]: 100 nM | IC50 [4]: 23000 nM | IC50 [5]: > 10000 nM | inhibition in vivo at 10 mg/kg (Rattus norvegicus [6]): 44% | solubility [7]: 84 µM (≈ 40.1 µg/mL) | Papp [11]: 3.2 ×10⁻⁶ cm/s | half-life [8]: 22 min | half-life [9]: 24 min

COc1cc(C(=O)N(CCCc2cccc(F)c2)Cc2ccc(CC(=O)O)cc2)cc(OC)c1C
IC50 [1]: 190 nM

COc1cc(OC)cc(C(=O)N(CCCc2ccccc2)Cc2ccc(Oc3ccc(C(=O)O)cc3)cc2)c1
inhibition [19]: 44%

COc1cc(OC)cc(C(=O)N(CCCc2ccccc2)Cc2ccc(-c3ccccc3C(=O)O)cc2)c1
IC50 [1]: 260 nM

COc1ccc(C(=O)N(CCCc2ccccc2)Cc2ccc(-c3ccccc3C(=O)O)cc2)cc1OC
IC50 [1]: 3700 nM
